ChEMBL document CHEMBL4024760, “Specific Inhibition of Bacterial β-Glucuronidase by Pyrazolo[4,3-c]quinoline Derivatives via a pH-Dependent Manner To Suppress Chemotherapy-Induced Intestinal Toxicity” (J Med Chem, 2017)

What was measured:
Escherichia coli [1] = assay: Inhibition of N-terminal His-tagged Escherichia coli beta-glucuronidase expressed in Escherichia coli BL21 (DE3) assessed as residual activity using pNPG as substrate at 10 uM preincubated for 30 mins followed by substrate addition measured after 1 hr relative to control
Method in brief: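 Purified E. coli βG (20 ng) preincubated with 10 μM compound for 30 min at 37 °C in PBS pH 7.5 with 10% DMSO and 0.05% BSA. pNPG (20 mM stock) then added for 1 h, quenched with 2 N NaOH, and read at OD405. Result given as % activity versus a 10% DMSO control; n = 3.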

beta-glucuronidase = target: T1, beta-glucuronidase (Homo sapiens, UniProt P08236); assay: Inhibition of N-terminal His-tagged human beta-glucuronidase expressed in Escherichia coli BL21 (DE3) assessed as residual activity using pNPG as substrate at 10 uM preincubated for 30 mins followed by substrate addition measured after 1 hr relative to control; settings: probe pNPG, read-out: Activity
T1 sequence (P08236 whole entry): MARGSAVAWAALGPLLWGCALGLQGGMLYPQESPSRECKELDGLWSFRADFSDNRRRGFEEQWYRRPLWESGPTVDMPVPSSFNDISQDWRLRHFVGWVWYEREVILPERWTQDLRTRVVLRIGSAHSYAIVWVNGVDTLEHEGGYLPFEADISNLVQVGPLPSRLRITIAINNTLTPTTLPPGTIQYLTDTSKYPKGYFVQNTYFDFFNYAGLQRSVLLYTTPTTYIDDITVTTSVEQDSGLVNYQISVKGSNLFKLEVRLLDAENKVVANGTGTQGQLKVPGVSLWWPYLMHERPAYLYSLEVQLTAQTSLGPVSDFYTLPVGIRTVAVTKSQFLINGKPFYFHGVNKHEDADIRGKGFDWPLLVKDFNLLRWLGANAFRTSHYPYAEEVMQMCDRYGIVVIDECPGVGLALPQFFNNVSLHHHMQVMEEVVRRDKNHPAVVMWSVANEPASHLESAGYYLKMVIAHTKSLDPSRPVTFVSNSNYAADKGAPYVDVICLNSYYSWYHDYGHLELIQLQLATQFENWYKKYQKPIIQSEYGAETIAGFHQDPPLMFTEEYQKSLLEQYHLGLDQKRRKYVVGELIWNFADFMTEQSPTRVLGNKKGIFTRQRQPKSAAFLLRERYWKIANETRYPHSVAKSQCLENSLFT

[2] = Inhibition of N-terminal His-tagged Escherichia coli beta-glucuronidase expressed in Escherichia coli BL21 (DE3) using pNPG as substrate preincubated for 30 mins followed by substrate addition measured after 1 hr
Method in brief: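 Purified E. coli βG (20 ng) preincubated 30 min at 37 °C with compound (0.64–10 000 nM) in PBS pH 7.5 containing 10% DMSO and 0.05% BSA. pNPG (20 mM stock) then added for 1 h, quenched with 2 N NaOH, and pNP read at 405 nm. IC50 derived from a four-parameter curve fit; SD of n = 3.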

Escherichia coli [3] = assay: Toxicity against Escherichia coli BL21(DE3) assessed as effect on cell growth at 100 uM after 6 hrs
Method in brief: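 BL21(DE3) E. coli (diluted to OD600 0.1 in LB after overnight growth) incubated with compound at a final 100 μM, shaking at 37 °C for 6 h. Growth measured by OD600; viability given as % of the untreated control.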

[4] = test system: Escherichia coli BL21(DE3); assay: Inhibition of beta-glucuronidase in Escherichia coli BL21 (DE3) using pNPG as substrate at 50 uM preincubated for 30 mins followed by substrate addition measured after 1 hr relative to control
Method in brief: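 BL21(DE3) E. coli grown overnight and diluted to OD600 0.1 in LB. Cells treated with compound (50, 10 or 2 μM) for 30 min at 37 °C, then pNPG (40 mM stock) added for 1 h. Cells pelleted at 6000g; supernatant quenched with NaOH and read at OD405. Activity given as % of a 1% DMSO control.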

| Activity (Escherichia coli [1]) [%] | activity at 1 h, 10 µM (beta-glucuronidase) [%] | IC50 [2] [nM] | inhibition [4] [%] | SMILES | Activity (Escherichia coli [3]) |
| --- | --- | --- | --- | --- | --- |
| 6.8 | 85.7 | 24.7 |  | Cc1ccc(Nc2nc3c(C)cccc3c3[nH]nc(N)c23)cc1 |  |
| 6.84 | 91.5 | 38.1 | > 80 | Cc1ccc(Nc2nc3cc(F)ccc3c3[nH]nc(N)c23)cc1 | Toxic |
| 111 | 82.7 |  |  | c1ccc2c(c1)c1nonc1c1ccoc21 |  |
| 46.5 | 90.9 | 9200 |  | Nc1n[nH]c2c1c(Nc1ccc([N+](=O)[O-])cc1)nc1ccccc12 |  |
| 112 | 99 |  |  | Fc1ccc2nc(/C=N/NC3=NCCN3)ccc2c1 |  |
| 6.78 | 92.8 | 29.6 |  | Nc1n[nH]c2c1c(Nc1ccc(Cl)cc1)nc1cc(F)ccc12 |  |
| 4.57 | 98.8 | 34.8 | > 80 | Nc1n[nH]c2c1c(Nc1ccc(Cl)cc1)nc1ccccc12 | Toxic |
| 99.1 | 84.6 |  |  | COc1ccc(-c2cc3cc(F)ccc3nc2/C=C2\SC(=O)NC2=O)cc1 |  |
| 6 | 83.4 | 133 |  | CC(=O)c1ccc(Nc2nc3ccccc3c3[nH]nc(N)c23)cc1 |  |
| 113 | 88.9 |  |  | Fc1ccc(-c2cc(-c3ccc4cc(F)ccc4n3)n(-c3ccccc3)n2)cc1 |  |
| 99 | 83 |  |  | Nc1n[nH]c2c1c(O)nc1ccccc12 |  |
| 102 | 80.5 |  |  | CCOc1nc2ccccc2c2[nH]nc(N)c12 |  |
| 112 | 78.5 |  |  | NC(=S)N/N=C/c1ccc2cc(F)ccc2n1 |  |
| 112 | 80.2 |  |  | CN(C)CCCN1C(=O)S/C(=C/c2ccc3cc(F)ccc3n2)C1=O |  |
| 14.8 | 93.6 | 673 |  | Cc1ccccc1Nc1nc2ccccc2c2[nH]nc(N)c12 |  |
| 9.04 | 88.3 | 238 |  | Cc1cccc2c1nc(Nc1ccc(Cl)cc1)c1c(N)n[nH]c12 |  |
| 101 | 108 |  |  | CCOC(=O)CSc1nc2ccccc2c2sc(C(=O)OCC)c(N)c12 |  |
| 19 | 102 | 154 |  | Nc1n[nH]c2c1c(Nc1ccc(C(=O)O)cc1)nc1ccccc12 |  |
| 8.67 | 106 | 626 |  | Nc1n[nH]c2c1c(Nc1ccc(O)cc1)nc1ccccc12 |  |
| 87.4 | 86.9 |  |  | CCN(CC)CCNC(=O)c1ccc(/N=C2/c3ccccc3C(=O)c3c2ccn3Cc2ccccc2)cc1 |  |
| 12.1 | 97.9 | 55.3 | > 80 | Cc1ccc(Nc2nc3ccc(Br)cc3c3[nH]nc(N)c23)cc1 | Toxic |
| 34.1 | 92.4 |  |  | COc1cc(/C=C2\CN(C(=O)CN(C)C)C/C(=C\c3cc(OC)c(OC)c(OC)c3)C2=O)cc(OC)c1OC |  |
| 114 | 89.5 |  |  | COc1ccc(-c2cc3ccccc3nc2C2CC(c3cc(OC)c(OC)c(OC)c3)=NN2C(N)=S)cc1 (centres undefined) |  |
| 114 | 82.2 |  |  | Fc1ccc(-c2cc(-c3ccc4cc(F)ccc4n3)nn2-c2ccccc2)cc1 |  |

| Activity (Escherichia coli [1]) [%] | activity at 1 h, 10 µM (beta-glucuronidase) [%] | IC50 [2] [nM] | inhibition [4] [%] | SMILES | Activity (Escherichia coli [3]) |
| --- | --- | --- | --- | --- | --- |
| 5.66 | 101 | 98.2 |  | Nc1n[nH]c2c1c(Nc1ccc(C(F)(F)F)cc1)nc1ccccc12 |  |
| 99.2 | 102 |  |  | O=C1S/C(=C/c2ccc3cc(F)ccc3n2)C(=O)N1CCN1CCCC1 |  |
| 99.3 | 79.4 |  |  | Nc1n[nH]c2c1cnc1ccccc12 |  |
| 104 | 86.8 |  |  | CNC(=S)N/N=C1\C(=O)c2ccccc2-c2occc21 |  |
| 14.9 | 94.1 | 308 |  | Nc1n[nH]c2c1c(Nc1cccc(Cl)c1)nc1ccccc12 |  |
| 109 | 85.9 |  |  | O=C(O)CN1C(=O)S/C(=C/c2ccc3cc(F)ccc3n2)C1=O |  |
| 6.13 | 91.5 | 14.4 | > 80 | Cc1ccc(Nc2nc3ccc(Cl)cc3c3[nH]nc(N)c23)cc1 | Toxic |
| 111 | 107 |  |  | COc1cc(/C=C2\CNC/C(=C\c3cc(OC)c(OC)c(OC)c3)C2=O)cc(OC)c1OC |  |
| 73.5 | 79.8 |  |  | Cc1cc2c(n1CCCN(C)CCCn1c(C)cc3c1C(=O)c1ccccc1C3=O)C(=O)c1ccccc1C2=O |  |
| 16.4 | 107 | 18 | > 80 | Nc1n[nH]c2c1c(Nc1ccc(Cl)cc1)nc1ccc(Br)cc12 | Toxic |
| 112 | 85.4 |  |  | COc1ccc(-c2nc3c4ccoc4c4ccccc4c3[nH]2)cc1 |  |
| 6.35 | 88.2 | 55.6 | > 80 | Nc1n[nH]c2c1c(Nc1ccc(Cl)cc1)nc1ccc(Cl)cc12 | Toxic |
| 6 | 78.3 | 884 |  | Nc1n[nH]c2c1c(Nc1cccc(O)c1)nc1ccccc12 |  |
| 11.3 | 62.2 | 598 |  | Nc1ccc(Nc2nc3ccccc3c3[nH]nc(N)c23)cc1 |  |
| 112 | 85.4 |  |  | COc1cc(C(=O)C2CC2c2ccc3ccccc3n2)cc(OC)c1OC (centres undefined) |  |
| 74.9 | 80.6 |  |  | O=C1c2ccccc2-c2c(N3CCC(O)CC3)nc3ccccc3c21 |  |
| 115 | 88.9 |  |  | O=C1NC(=O)/C(=C\c2ccc3cc(F)ccc3n2)S1 |  |
| 80.7 | 86.5 | > 10000 |  | Cc1cccc(Nc2nc3ccccc3c3[nH]nc(N)c23)c1 |  |
| 10.3 | 79.8 | 281 |  | Nc1n[nH]c2c1c(Nc1ccccc1Cl)nc1ccccc12 |  |
| 86.3 | 83.9 |  |  | Nc1n[nH]c2c1c(N)nc1ccccc12 |  |
| 111 | 87.9 |  |  | CCOC(=O)CN1C(=O)S/C(=C/c2ccc3cc(F)ccc3n2)C1=O |  |
| 12 | 85.6 | 613 |  | Nc1n[nH]c2c1c(Nc1ccccc1O)nc1ccccc12 |  |
| 2.33 | 106 |  |  | Nc1n[nH]c2c1c(Nc1ccccc1)nc1ccccc12 |  |
| 107 | 96.5 |  |  | O=C1S/C(=C/c2ccc3cc(F)ccc3n2)C(=O)N1CCN1CCCCC1 |  |

| SMILES | Activity (Escherichia coli [1]) [%] | activity at 1 h, 10 µM (beta-glucuronidase) [%] | IC50 [2] [nM] | inhibition [4] [%] | Activity (Escherichia coli [3]) |
| --- | --- | --- | --- | --- | --- |
| CCOc1ccc(NC(=S)N(CCO)Cc2cc3cc(C)cc(C)c3[nH]c2=O)cc1 | 8.83 |  | 846 |  |  |
| O=C(O)[C@@H](O)[C@H]1OC(=O)[C@H](O)[C@H]1O [D-SACCHARIC ACID 1,4-LACTONE] | 75.7 | 33.5 | > 10000 |  |  |
